Results on twelve compounds are retold here after ChEMBL document CHEMBL1159085, “Proteasome inhibition in human breast cancer cells with high catechol-O-methyltransferase activity by green tea polyphenol EGCG analogs” (Bioorg Med Chem, 2010).

A short description of assay [1]: Inhibition of chymotrypsin like activity of proteasome. Type of assay: subcellular.
For assay [2], the system named is MDA-MB-231. Put plainly: Antiproliferative activity against human MDA-MB-231 cells with high catechol-O-methyltransferase activity at 50 uM after 24 hrs by MTT assay. Type of assay: functional. In outline: (§1)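 MDA-MB-231 cells were grown in RPMI 1640 with 10% FBS, 100 units/ml penicillin and 100 μg/ml streptomycin at 37°C and 5% CO2. Triplicate wells were exposed to 25 or 50 μM compound for 24 h. MTT (1 mg/ml) was then added for 3 h at 37°C, and the formazan was dissolved in DMSO after the medium was removed.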

The test system of assay [3] is MDA-MB-231. Put plainly: Antiproliferative activity against human MDA-MB-231 cells with high catechol-O-methyltransferase activity at 25 uM after 24 hrs by MTT assay. Type of assay: functional. As to conditions: for inhibition at 25 µM: MDA-MB-231, 24 h. An outline of the steps:
as §1

For assay [4], the system named is MDA-MB-231. Put plainly: Inhibition of chymotrypsin like activity of 20S proteasome in human MDA-MB-231 cells assessed as cleavage of Suc-LLVY-AMC substrate after 2 hrs by fluorogenic assay. Type of assay: cell-based. In outline:
(§2)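 Crude MDA-MB-231 cell extract (5.7 μg) was used as the source of 26S proteasome. It was incubated with compound at a range of concentrations, or with solvent, plus 20 μM Suc-LLVY-AMC in 20 mM Tris-HCl, pH 7.5, for 2 h at 37°C. Chymotrypsin-like activity was read by fluorescence at 355 nm excitation and 460 nm emission.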

Assay [5] deals with MDA-MB-231. The assay is described as follows: Antiproliferative activity against human MDA-MB-231 cells at 25 to 50 uM after 24 hrs by MTT assay. Type of assay: functional. An outline of the steps: as §1
For assay [6], the species on record is Oryctolagus cuniculus. Put plainly: (§3) Inhibition of chymotrypsin like activity of rabbit 20S proteasome assessed as cleavage of Suc-LLVY-AMC substrate after 2 hrs by fluorogenic assay. In outline: (§4)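 Purified rabbit 20S proteasome (35 ng) was incubated with 20 μM Suc-LLVY-AMC in 20 mM Tris-HCl, pH 7.5, with compound at various concentrations or solvent, for 2 h at 37°C. Fluorogenic substrate hydrolysis was then measured at 355 nm excitation and 460 nm emission.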

Assay [7] relates to MDA-MB-231. The assay is described as follows: Inhibition of chymotrypsin like activity of 20S proteasome in human MDA-MB-231 cells lysates with high catechol-O-methyltransferase activity assessed as cleavage of Suc-LLVY-AMC substrate at 10 uM after 2 hrs by fluorogenic assay. In outline: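 MDA-MB-231 cell extract (5.7 μg protein) incubated with test agent or solvent and 20 μM Suc-LLVY-AMC in 20 mM Tris–HCl pH 7.5 for 2 h at 37°C. Chymotrypsin-like activity read as AMC fluorescence (ex 355 nm, em 460 nm).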

For assay [8], the system named is MDA-MB-231. The assay is described as follows: Inhibition of chymotrypsin like activity of 20S proteasome in COMT inhibitor 3,5-dinitrocatechol pretreated human MDA-MB-231 cells lysates with high catechol-O-methyltransferase activity assessed as cleavage of Suc-LLVY-AMC substrate at 10 uM after 2 hrs by fluorogenic assay. Type of assay: cell-free. An outline of the steps:
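MDA-MB-231 cell extract (5.7 μg) was pre-treated with 10 μM 3,5-dinitrocatechol for 20 min. Compound and 20 μM Suc-LLVY-AMC were then added in 20 mM Tris-HCl, pH 7.5, and incubated for 2 h at 37°C. AMC release was read by fluorescence at 355 nm excitation and 460 nm emission.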

Assay [9] is filed under the species Oryctolagus cuniculus. The assay is described as follows: Inhibition of chymotrypsin like activity of rabbit 20S proteasome assessed as cleavage of Suc-LLVY-AMC substrate at 50 uM after 2 hrs by fluorogenic assay. An outline of the steps:
as §4

A short description of assay [10]: as §3. The arrangement: species or system Oryctolagus cuniculus. In outline: as §4
The test system of assay [11] is MDA-MB-231. Put plainly: Inhibition of chymotrypsin like activity of 20S proteasome in human MDA-MB-231 cells lysates with high catechol-O-methyltransferase activity assessed as cleavage of Suc-LLVY-AMC substrate at 1 to 10 uM after 2 hrs by fluorogenic assay. Type of assay: cell-free. An outline of the steps:
as §2

Assay [12] has as its system MDA-MB-231. Put plainly: Inhibition of 20S proteasome in human MDA-MB-231 cells assessed as accumulation of proteasome substrate at 50 uM after 22 hrs by Western blot. It counts as cell-based. An outline of the steps: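 Intact MDA-MB-231 cells were cultured in RPMI 1640 with 10% FBS and penicillin/streptomycin at 37°C and 5% CO2. They were treated with 50 μM compound for 22 h. Accumulation of ubiquitinated proteins, used as a measure of proteasome substrates, was then detected by Western blotting of cell lysates.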

Calls of active or inactive are those of the source. No cut-off for these calls is given here.

`O=C(O[C@@H]1Cc2c(O)cc(O)cc2O[C@@H]1c1cc(O)c(O)c(O)c1)c1cc(O)c(O)c(O)c1` (stereo in doubt; 3) [EPIGALOCATECHIN GALLATE]: the IC50 in assay [1] stood at 170 nM.
Take `CC(=O)Oc1cc(C(=O)O[C@H]2Cc3ccccc3C[C@H]2OC(=O)c2cc(OC(C)=O)c(OC(C)=O)c(OC(C)=O)c2)cc(OC(C)=O)c1OC(C)=O`: the “growth inhibition (GI)” value in the assay with MDA-MB-231 [2] and with MDA-MB-231 [3] was “Active” in each case. Besides, the inhibition at 25 µM with MDA-MB-231 [3] amounted to 48%. Besides, the inhibition result in the assay on MDA-MB-231 [4] is “inactive”. In the assay with MDA-MB-231 [5], the “growth inhibition (GI)” value is 50%.
Turning to `CC(=O)Oc1cc(C(=O)O[C@H]2Cc3ccccc3C[C@H]2OC(C)=O)cc(OC(C)=O)c1OC(C)=O`, in the assay on MDA-MB-231 [4], the inhibition entry is “inactive”.
In the case of `O=C(O[C@@H]1Cc2c(O)cc(O)cc2O[C@@H]1c1cc(O)c(O)c(O)c1)c1cc(O)c(O)c(O)c1` (stereo in doubt; 1) [EPIGALOCATECHIN GALLATE], it took 86 nM to reach half-maximal inhibition in assay [1] (IC50).
For the compound `O=C(O[C@@H]1Cc2c(O)cc(O)cc2O[C@@H]1c1cc(O)c(O)c(O)c1)c1cc(O)c(O)c(O)c1` (stereo in doubt; 1), the inhibition entry in the assay filed under Oryctolagus cuniculus [6] and in the assay on MDA-MB-231 [8] was “Active” each time. In the assay on MDA-MB-231 [7], the inhibition was 22%.
Compound `CC(=O)Oc1cc(OC(C)=O)c2c(c1)O[C@H](c1cc(OC(C)=O)c(OC(C)=O)c(OC(C)=O)c1)[C@H](OC(=O)c1cc(OC(C)=O)c(OC(C)=O)c(OC(C)=O)c1)C2` came in with an inhibition at 25 µM in the assay with MDA-MB-231 [3] of 42%. Further, in the assay on MDA-MB-231 [4], the inhibition entry was “inactive”. The “growth inhibition (GI)” value with MDA-MB-231 [5] turned out to be 0%.
As to `O=C(O[C@H]1Cc2ccccc2C[C@H]1O)c1cc(O)c(O)c(O)c1`, the inhibition result in the assay listed under Oryctolagus cuniculus [9] is “inactive”.
For the compound `O=C(O[C@H]1Cc2ccccc2C[C@H]1OC(=O)c1cc(O)cc(O)c1)c1cc(O)cc(O)c1`, the IC50 in [10] came out at 29000 nM. For the same compound, the inhibition in the assay on MDA-MB-231 [11] is 18%. In addition, the inhibition entry with MDA-MB-231 [8] was “Active”.
With `O=C(O[C@H]1Cc2ccccc2C[C@H]1O)c1cc(O)cc(O)c1`, in the assay filed under Oryctolagus cuniculus [9], the inhibition result is “inactive”.
On to `O=C(O[C@H]1Cc2ccccc2C[C@H]1OC(=O)c1cc(O)c(O)c(O)c1)c1cc(O)c(O)c(O)c1`, for which the IC50 turned out to be 340 nM in assay [1] and 19000 nM in assay [10]. In addition, the inhibition with MDA-MB-231 [11] was 10%. Besides, the inhibition result in the assay with MDA-MB-231 [8] is “Active”.
For `CC(=O)Oc1cc(OC(C)=O)cc(C(=O)O[C@H]2Cc3ccccc3C[C@H]2OC(=O)c2cc(OC(C)=O)cc(OC(C)=O)c2)c1`, the “growth inhibition (GI)” value in the assay with MDA-MB-231 [2] is “Active”. In the assay on MDA-MB-231 [2] (MDA-MB-231, 24 h, read-out: INH), the inhibition at 50 µM amounted to 69%. Moreover, in the assay with MDA-MB-231 [3], the “growth inhibition (GI)” value was “Active” and the inhibition at 25 µM was found to be 69%. The inhibition result in the assay on MDA-MB-231 [4] is “inactive”. The inhibition entry in the assay with MDA-MB-231 [12] was “Active”.
For the compound `CC(=O)Oc1cc(OC(C)=O)cc(C(=O)O[C@H]2Cc3ccccc3C[C@H]2OC(C)=O)c1`, the inhibition entry in the assay with MDA-MB-231 [4] is “inactive”.
